# High-throughput results (PubChem)
# GASC1 inh: inhibitors of human demethylase GASC-1 KDM4C; Q9H3R0; GST-KDM4C 2-372, H3K9me3 peptide, LANCE TR-FRET; inhibition, % at 12.5 µM; actives 0.15% (n = 96,000); AID 720574;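 active = mean replicate inhibition above about 25%, with at least 55% of replicates also reaching it, limit read from the data, passing the limit was not always enough; inconclusive = only one of those two conditions met; inactive = neither condition met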
# Target sequence (Q9H3R0 2-372 limits assumed): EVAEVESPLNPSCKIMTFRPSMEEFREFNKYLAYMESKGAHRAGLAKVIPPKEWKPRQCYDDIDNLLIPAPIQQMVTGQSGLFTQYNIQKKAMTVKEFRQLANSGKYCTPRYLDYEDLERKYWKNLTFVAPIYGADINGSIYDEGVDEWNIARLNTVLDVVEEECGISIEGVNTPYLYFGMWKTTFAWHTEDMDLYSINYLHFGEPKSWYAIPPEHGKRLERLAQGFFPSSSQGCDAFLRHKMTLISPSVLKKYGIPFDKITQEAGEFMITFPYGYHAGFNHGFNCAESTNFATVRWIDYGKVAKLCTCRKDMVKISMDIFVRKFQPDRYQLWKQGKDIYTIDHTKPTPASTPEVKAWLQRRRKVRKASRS
#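 Test system: N-terminal GST-fused human GASC-1 (KDM4C) fragment, residues 2-372; quantity: GASC-1 enzyme at 10 nM final in reaction; dosing: single dose; schedule: 30 min demethylation and 1 h detection at room temperature; signal: LANCE TR-FRET, excitation 340 nm, emissions 618 and 671 nm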
# IDH1 mut inh: inhibitors of human IDH1 R132H; IDH1 R132H reductase, diaphorase/resazurin fluorescence, 60 min; inhibition, % at 10 µM; actives 0.18% (n = 70,000); AID 624101; in the data active = inhibition above about 34%; inconclusive = no clear call, values can overlap the other calls; inactive = below about 11%;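 also: 0% = DMSO and 100% = no enzyme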
# T cruzi growth-1: inhibitors of T. cruzi proliferation. T. cruzi beta-gal in NIH3T3, GalScreen luminescence, 90 h. inhibition, % at 8.34 µM. actives 5.9% (n = 77,000). AID 624255;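 active = mean inhibition above about 93%, with at least 55% of replicates each passing it, limit read from the data, passing the limit was not always enough; inconclusive = only one of those two conditions holds; inactive = neither condition holds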
# T cruzi growth-2: blocks T. cruzi growth in NIH3T3 host cells. shares compounds with T cruzi growth-1. T. cruzi beta-gal in NIH3T3, GalScreen luminescence, 90 h. inhibition, % at 8.35 µM. actives 72% (n = 5,600);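 active = mean replicate inhibition above about 95% and at least 55% of replicates individually reaching it, limit read from the data; inconclusive = only one of the two criteria is met; inactive = neither criterion is met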
# T cruzi growth-3: Trypanosoma cruzi proliferation inhibition. shares compounds with T cruzi growth-1. T. cruzi beta-gal in NIH3T3, GalScreen luminescence, 90 h. inhibition, % at 2.09 µM. actives 21% (n = 5,600). AID 651740;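 active = mean inhibition above about 95%, with at least 55% of replicates also reaching it, limit read from the data; inconclusive = meets just one of the two conditions; inactive = meets neither condition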;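 also: plate controls were neutral control median for no effect and positive control median for full effect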
# 3T3 cytotox: NIH/3T3 (mouse) viability loss. shares compounds with T cruzi growth-1. NIH/3T3 viability, CellTiter-Glo ATP luminescence, 90 h. cytotoxicity (signal decrease), % at 8.35 µM. actives 14% (n = 5,600). AID 651742;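 active = mean signal decrease across replicates above about 35% based on untreated-well scatter, with enough replicates individually passing, limit read from the data; inconclusive = no rule stated though some were filed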;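 also: 0% = median of neutral control wells and 100% = median of positive control wells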
# 3T3 cytotox 2: kills mouse NIH/3T3 fibroblasts. inhibition, % at 24.9 µM. actives 56% (n = 5,600). shares compounds with T cruzi growth-1. NIH/3T3 viability, CellTiter-Glo ATP luminescence, 90 h;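 active = mean loss of cell viability signal at or above a set limit, and enough replicates individually reaching it; inconclusive = meets only the mean limit or only the replicate share; inactive = meets neither condition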;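 also: 0% = median of neutral control wells and 100% = median of positive control wells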
# An asterisk follows results filed as active; ? = inconclusive; . = no result shown. The full list was thinned out, with hits kept by preference.
SMILES,GASC1 inh,IDH1 mut inh,T cruzi growth-1,T cruzi growth-2,T cruzi growth-3,3T3 cytotox,3T3 cytotox 2
C[C@@H]1CN([C@@H](C)CO)C(=O)c2cc(C#CCC3CCCC3)cnc2O[C@H]1CN(C)Cc1ccccn1,8,0,110*,105*,47,2,104*
CC=Cc1ccc2n(c1=O)C[C@@H]1[C@@H](CO)[C@H](C(=O)NCCC)[C@H]2N1CC1CCOCC1 (mixture of isomers),1,.,19,.,.,.,.
C[C@H]1CN([C@@H](C)CO)C(=O)c2cc(NC(=O)C3CCCCC3)ccc2O[C@@H]1CN(C)Cc1ccc(C(F)(F)F)cc1,0,0,92*,92,38,-3,22
CCS(=O)(=O)N1CC2(CN(C(=O)Nc3cccc(F)c3)[C@@H](CO)c3c2c2ccc(OC)cc2n3C)C1,-1,.,.,.,.,.,.
COCC#Cc1ccc2c(c1)O[C@H](CN(C)S(=O)(=O)c1ccc(F)cc1)[C@H](C)CN([C@H](C)CO)S2(=O)=O,2,1,68,.,.,.,.
O=C(C[C@H]1CC[C@H]2[C@@H](COC[C@@H](O)CN2Cc2ccccc2)O1)N[C@H]1CCN(Cc2ccccc2)C1,-2,.,84,.,.,.,.
O=C(CSc1ncnc2sc3c(c12)CCCC3)Nc1cccc(F)c1,.,0,.,.,.,.,.
Cc1ccccc1S(=O)(=O)N1CCCCN2[C@@H](CO)[C@H](c3ccc(-c4cncnc4)cc3)[C@@H]2C1,0,.,117*,73,22,11,?
C[C@@H]1CN([C@@H](C)CO)C(=O)c2cc(NC(=O)Nc3ccc4c(c3)OCO4)ccc2O[C@@H](C)CCCCO[C@H]1CN(C)Cc1ccc(C(F)(F)F)cc1,1,0,81,.,.,.,.
CN1[C@@H]2c3ccc(-c4cccc(F)c4)c(=O)n3C[C@@H]2[C@@H](CO)[C@@H]1C(=O)NCc1ccccn1,10,.,77,.,.,.,.
C/C=C/c1ccc([C@H]2[C@@H](CN(C)C(=O)CC)N(C(=O)NC(C)C)[C@H]2CO)cc1,0,.,10,.,.,.,.
Cc1ccc2nc(-c3ccc(NC(=O)Cn4nc([N+](=O)[O-])c(Cl)c4C)cc3)sc2c1,.,0,.,.,.,.,.
C[C@@H]1CN([C@@H](C)CO)C(=O)c2cc(NC(=O)Nc3ccc4c(c3)OCO4)ccc2O[C@@H](C)CCCCO[C@@H]1CN(C)Cc1ccc(C(F)(F)F)cc1,15,.,94,.,.,.,.
CC(C)C#Cc1ccc2c(c1)O[C@@H](CN(C)Cc1ccccn1)[C@@H](C)CN([C@@H](C)CO)S2(=O)=O,.,.,93,.,.,.,.
C[C@@H]1CN([C@@H](C)CO)C(=O)c2cc(NS(=O)(=O)c3ccccc3)ccc2O[C@H]1CN(C)Cc1ccc(Cl)c(Cl)c1,0,.,.,.,.,.,.
C[C@@H]1CCCCO[C@@H](CN(C)Cc2ccc(C(F)(F)F)cc2)[C@@H](C)CN([C@H](C)CO)C(=O)c2cc(NC(=O)Nc3ccc4c(c3)OCO4)ccc2O1,-1,2,100*,101*,21,-9,-10
C[C@@H]1CCCCO[C@@H](CN(C)Cc2ccc3c(c2)OCO3)[C@@H](C)CN([C@H](C)CO)C(=O)c2cc(NS(=O)(=O)c3ccc(Cl)cc3)ccc2O1,-1,.,90,.,.,.,.
COc1ccccc1CNC(=O)C[C@@H]1CC[C@H]2[C@@H](COC[C@H](O)CN2Cc2cccc(-c3ccncc3)c2)O1,1,.,92,.,.,.,.
COc1ccccc1S(=O)(=O)N(C)C[C@H]1Oc2ncc(-c3ccc(C)cc3)cc2C(=O)N([C@@H](C)CO)C[C@@H]1C,-1,-5,111*,103*,61,25,42*
COc1ccccc1-c1ccc2c(c1)O[C@H](CN(C)C(=O)Nc1cccc(F)c1)[C@@H](C)CN([C@@H](C)CO)S2(=O)=O,-2,0,79,.,.,.,.
C[C@@H]1CCCCO[C@@H](CN(C)S(=O)(=O)c2ccccc2)[C@H](C)CN([C@H](C)CO)C(=O)c2cc(N(C)C)ccc2O1,-1,1,69,.,.,.,.
COc1ccc(NC(=O)Nc2ccc3c(c2)C(=O)N([C@H](C)CO)C[C@H](C)[C@@H](CN(C)Cc2ccc4c(c2)OCO4)OCCCC[C@H](C)O3)cc1,0,0,?,105*,57,23,30
CCC(=O)N1[C@H](CO)[C@H](c2ccc(C#CC(C)(C)O)cc2)[C@@H]1CN(C)C(C)=O,1,.,.,.,.,.,.
N#C[C@H]1[C@H](c2ccc(C#CC3CCCC3)cc2)[C@@H](CO)N1S(=O)(=O)c1ccccc1,-2,.,100*,96*,99*,-13,106*
C[C@H](CO)N1C[C@H](C)[C@H](CN(C)C(=O)c2ccncc2)Oc2ncc(-c3ccncc3)cc2C1=O,1,.,0,.,.,.,.
SMILES,GASC1 inh,IDH1 mut inh,T cruzi growth-1,T cruzi growth-2,T cruzi growth-3,3T3 cytotox,3T3 cytotox 2
C[C@H](O)C#Cc1ccc2c(c1)O[C@@H](CN(C)Cc1cccnc1)[C@H](C)CN([C@@H](C)CO)S2(=O)=O,.,1,28,.,.,.,.
COc1ccc(NC(=O)Nc2ccc3c(c2)CC(=O)N([C@H](C)CO)C[C@@H](C)[C@H](CN(C)C(=O)Nc2ccc(OC)cc2)O3)cc1,5,-2,3,.,.,.,.
CC(C)NC(=O)N(C)C[C@@H]1Oc2cc(C#Cc3ccccn3)ccc2S(=O)(=O)N([C@H](C)CO)C[C@@H]1C,0,0,5,.,.,.,.
C[C@@H]1CN([C@@H](C)CO)S(=O)(=O)c2ccc(C#Cc3ccccc3)cc2O[C@@H]1CN(C)C(=O)c1ccccn1,.,.,-14,.,.,.,.
C[C@H]1CCCCO[C@H](CN(C)S(=O)(=O)c2ccc(Cl)cc2)[C@@H](C)CN([C@@H](C)CO)C(=O)c2cc(NC(=O)NC3CCCCC3)ccc2O1,-2,2,87,.,.,.,.
C[C@H]1CN([C@@H](C)CO)C(=O)Cc2cc(NS(=O)(=O)c3cn(C)cn3)ccc2O[C@H]1CN(C)Cc1ccccc1,2,4,46,.,.,.,.
CC(C)CC#Cc1cnc2c(c1)C(=O)N([C@H](C)CO)C[C@@H](C)[C@@H](CN(C)Cc1cccc(F)c1)O2,-1,-1,?,104*,50,18,61*
N#C[C@@H]1[C@H](c2ccc(C#CCC3CCCC3)cc2)[C@@H](CO)N1C(=O)CN1CCOCC1,-2,.,101*,106*,69,-7,82*
O=C(C[C@@H]1CC[C@@H]2[C@H](COC[C@H](O)CN2CC2CC2)O1)NCC1CC1,0,.,87,.,.,.,.
O=C(C[C@H]1CC[C@@H]2[C@H](COC[C@H](O)CN2Cc2nccs2)O1)NCc1ccccc1F,-2,.,12,.,.,.,.
C[C@H](CO)N1C[C@H](C)[C@H](CN(C)C(=O)Nc2ccc(C(F)(F)F)cc2)Oc2cc(-c3ccncc3)ccc2S1(=O)=O,-2,1,74,.,.,.,.
